In the library only some 5.9% were active in any assay of this set; here they are far more common.
KDM4C inh: inhibitors of human demethylase GASC-1 KDM4C. Q9H3R0. GST-KDM4C 2-372, H3K9me3 peptide, LANCE TR-FRET. inhibition, % at 12.5 µM. 0.15% of 96,000 active;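 active means mean replicate inhibition above about 25%, with at least 55% of replicates also reaching it, limit read from the data, passing the limit was not always enough; inconclusive means only one of those two conditions met; inactive means neither condition met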
Target sequence (Q9H3R0 2-372 limits assumed): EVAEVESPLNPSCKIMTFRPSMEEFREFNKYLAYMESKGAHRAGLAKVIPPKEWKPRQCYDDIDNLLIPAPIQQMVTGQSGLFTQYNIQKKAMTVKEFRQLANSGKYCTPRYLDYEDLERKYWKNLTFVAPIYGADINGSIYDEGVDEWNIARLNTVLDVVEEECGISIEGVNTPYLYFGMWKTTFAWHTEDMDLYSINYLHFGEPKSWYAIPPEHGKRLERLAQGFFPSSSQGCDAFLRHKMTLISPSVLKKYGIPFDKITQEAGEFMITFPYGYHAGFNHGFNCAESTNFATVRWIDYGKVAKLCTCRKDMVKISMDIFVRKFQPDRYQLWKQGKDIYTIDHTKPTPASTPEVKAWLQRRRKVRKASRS
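Material: GST-tagged GASC-1 (JMJD2C) catalytic fragment, aa 2-372. Input: enzyme final amount 10 nM. Medium: HEPES buffer, pH 7.5, plus ascorbate. Reagent: H3K9me3 peptide substrate, Fe(II), 2-oxoglutarate. Doses: single dose. Times: reaction 30 min RT, detection step 1 h RT. Measured by: LANCE TR-FRET. Evaluation: Fall in 671/618 emission ratio as inhibition.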
Pf Dd2 inh: blocks growth of Plasmodium falciparum Dd2 parasites; P. falciparum Dd2 growth, SYBR Green, 72 h; active compounds read low; 2.3% of 94,000 active; activity change, % at 10 µM; AID 1159554; in the data active means activity change below about -80%; inconclusive means no clear call, values can overlap the other calls
IDH1 mut inh: IDH1 R132H (human) inhibition. O75874. IDH1 R132H reductase, diaphorase/resazurin fluorescence, 60 min. inhibition, % at 10 µM. 0.18% of 70,000 active. AID 624101; in the data active means inhibition above about 34%; inconclusive means no clear call, values can overlap the other calls; inactive means below about 11%;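 further: 0% = DMSO and 100% = no enzyme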
T cruzi growth-1: T. cruzi proliferation inhibition; T. cruzi beta-gal in NIH3T3, GalScreen luminescence, 90 h; inhibition, % at 8.34 µM; 5.9% of 77,000 active;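 active means mean inhibition above about 93%, with at least 55% of replicates each passing it, limit read from the data, passing the limit was not always enough; inconclusive means only one of those two conditions holds; inactive means neither condition holds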
T cruzi growth-2: Trypanosoma cruzi proliferation inhibition; AID 651739; T. cruzi beta-gal in NIH3T3, GalScreen luminescence, 90 h; shares compounds with T cruzi growth-1; inhibition, % at 8.35 µM; 72% of 5,600 active;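 active means mean replicate inhibition above about 95% and at least 55% of replicates individually reaching it, limit read from the data; inconclusive means only one of the two criteria is met; inactive means neither criterion is met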
T cruzi growth-3: Trypanosoma cruzi proliferation inhibition; shares compounds with T cruzi growth-1; 21% of 5,600 active; inhibition, % at 2.09 µM; AID 651740; T. cruzi beta-gal in NIH3T3, GalScreen luminescence, 90 h;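 active means mean inhibition above about 95%, with at least 55% of replicates also reaching it, limit read from the data; inconclusive means meets just one of the two conditions; inactive means meets neither condition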;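 further: plate controls were neutral control median for no effect and positive control median for full effect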
NIH3T3 tox: NIH/3T3 (mouse) viability loss; NIH/3T3 viability, CellTiter-Glo ATP luminescence, 90 h; cytotoxicity (signal decrease), % at 8.35 µM; 14% of 5,600 active; shares compounds with T cruzi growth-1; AID 651742;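 active means mean signal decrease across replicates above about 35% based on untreated-well scatter, with enough replicates individually passing, limit read from the data; inconclusive means no rule stated though some were filed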;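 further: 0% = median of neutral control wells and 100% = median of positive control wells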
NIH3T3 tox 2: cytotoxicity in mouse NIH/3T3 fibroblasts; shares compounds with T cruzi growth-1; NIH/3T3 viability, CellTiter-Glo ATP luminescence, 90 h; inhibition, % at 24.9 µM; 56% of 5,600 active; AID 651744;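 active means mean loss of cell viability signal at or above a set limit, and enough replicates individually reaching it; inconclusive means meets only the mean limit or only the replicate share; inactive means meets neither condition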;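 further: 0% = median of neutral control wells and 100% = median of positive control wells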
Active calls of the source: *; ? = inconclusive; nt = no result given.

SMILES	KDM4C inh	Pf Dd2 inh	IDH1 mut inh	T cruzi growth-1	T cruzi growth-2	T cruzi growth-3	NIH3T3 tox	NIH3T3 tox 2
C[C@@H]1CN([C@H](C)CO)S(=O)(=O)c2ccc(C3=CCCC3)cc2O[C@@H]1CN(C)C(=O)Nc1ccc2c(c1)OCO2	0	-20	0	76	nt	nt	nt	nt
Cc1noc(C)c1S(=O)(=O)N(C)C[C@@H]1OCCCC[C@@H](C)Oc2ccc(NC(=O)Nc3ccc(C(F)(F)F)cc3)cc2C(=O)N([C@@H](C)CO)C[C@@H]1C	-1	-15	nt	86	nt	nt	nt	nt
C[C@H]1CCCCO[C@@H](CN(C)C(=O)Nc2ccc(C(F)(F)F)cc2)[C@@H](C)CN([C@@H](C)CO)C(=O)c2cc(NC(=O)C3CCCCC3)ccc2O1	0	-83*	nt	97*	104*	105*	7	2
COc1ccc(C(=O)N(Cc2nc(-c3ccccc3)no2)C(C)C)cc1OC	nt	nt	0	nt	nt	nt	nt	nt
CCCC#Cc1ccc2c(c1)O[C@@H](CN(C)C(=O)Nc1ccc(OC)cc1)[C@@H](C)CN([C@H](C)CO)S2(=O)=O	-1	-68	nt	104*	112*	50	1	31
C[C@H]1CCCCO[C@@H](CN(C)Cc2ccncc2)[C@@H](C)CN([C@@H](C)CO)C(=O)c2cc(NC(=O)Nc3ccc(C(F)(F)F)cc3)ccc2O1	0	-63	11	101*	97*	114*	-6	70*
COc1ccc(NC(=O)Nc2ccc3c(c2)C(=O)N([C@@H](C)CO)C[C@H](C)[C@@H](CN(C)S(=O)(=O)c2ccc(C)cc2)OCCCC[C@H](C)O3)cc1	6	-70	5	102*	105*	34	-3	4
C[C@H](CO)N1C[C@H](C)[C@@H](CN(C)C(=O)Nc2ccccc2)Oc2ncc(C#CC3CCCCC3)cc2C1=O	4	-31	0	103*	106*	37	12	30*
Cc1ccc(S(=O)(=O)Nc2ccc3c(c2)C(=O)N([C@H](C)CO)C[C@@H](C)[C@H](CN(C)S(=O)(=O)c2ccc(C)cc2)OCCCC[C@H](C)O3)cc1	1	-64	nt	91	nt	nt	nt	nt
COc1ccc(S(=O)(=O)N(C)CC(=O)Nc2cc(Cl)c(Cl)cc2Cl)cc1Cl	nt	nt	0	nt	nt	nt	nt	nt
COc1ccc(NC(=O)Nc2ccc3c(c2)C(=O)N([C@@H](C)CO)C[C@@H](C)[C@@H](CN(C)S(=O)(=O)c2ccc(C)cc2)OCCCC[C@@H](C)O3)cc1	-3	-60	-2	97*	104*	31	-24	-11
Cc1ccc(S(=O)(=O)Nc2ccc3c(c2)C(=O)N([C@H](C)CO)C[C@@H](C)[C@H](CN(C)CC2CCCCC2)OCCCC[C@@H](C)O3)cc1	-1	-63	nt	?	102*	85	27	104*
COCc1cn([C@H]2C[C@@H]3O[C@H](CO)CC[C@@H]3O[C@@H]2CCc2ccc(-c3ccc(OC)cc3)cc2)nn1	nt	-38	nt	nt	nt	nt	nt	nt
N#Cc1c(NC(=O)COc2ccc3c(-c4ccccc4)cc(=O)oc3c2)sc2c1CCC2	nt	nt	0	nt	nt	nt	nt	nt
Cc1ccc(S(=O)(=O)N2CC[C@@H]3[C@H]2c2cc(-c4cccc(C#N)c4)ccc2N(C)[C@H]3CO)cc1	2	9	nt	?	104*	100*	44*	42*
C[C@@H]1CCCCO[C@H](CN(C)Cc2ccc(C(F)(F)F)cc2)[C@@H](C)CN([C@H](C)CO)C(=O)c2cc(NC(=O)Nc3cccc4ccccc34)ccc2O1	-5	34	nt	?	107*	87	15	6
O=C(C[C@H]1CC[C@H]2[C@@H](COC[C@H](O)CN2Cc2ccc3c(c2)OCO3)O1)Nc1ccccc1	2	-9	nt	45	nt	nt	nt	nt
CN(C)C(=O)C[C@@H]1C[C@H]2c3cc(NS(=O)(=O)c4ccc(F)cc4)ccc3O[C@H]2[C@H](CO)O1	2	0	-1	104*	-2	-2	4	19
Cc1cc(C)cc(N(C(C)C(=O)Nc2cccc(Cl)c2)S(C)(=O)=O)c1 (stereo not given)	nt	nt	0	nt	nt	nt	nt	nt
COc1ccccc1C#Cc1ccc2c(c1)O[C@H](CN(C)Cc1ccncc1)[C@H](C)CN([C@H](C)CO)S2(=O)=O	-1	-64	0	112*	104*	84	28	7
CC(O)(CNCc1ccc(Cl)cc1)CSc1ccccc1Cl (stereo not given)	nt	nt	-2	nt	nt	nt	nt	nt
COc1ccc(OC)c(NC(=O)Cn2cc(C(C)=O)c3ccccc32)c1	nt	nt	0	nt	nt	nt	nt	nt
C[C@@H]1CCCCO[C@@H](CN(C)S(=O)(=O)c2ccc(F)cc2)[C@H](C)CN([C@H](C)CO)C(=O)c2cc(NS(=O)(=O)c3ccc(F)cc3)ccc2O1	0	-48	-1	86	nt	nt	nt	nt
O=C(CC1CC1)Nc1ccc2c(c1)[C@H]1C[C@@H](CC(=O)N3CCCCC3)O[C@@H](CO)[C@H]1O2	1	-16	0	86	nt	nt	nt	nt
COc1ccc(OC)c(NC(=O)CSc2nc(C)cc(C)n2)c1	nt	nt	0	nt	nt	nt	nt	nt
SMILES	KDM4C inh	Pf Dd2 inh	IDH1 mut inh	T cruzi growth-1	T cruzi growth-2	T cruzi growth-3	NIH3T3 tox	NIH3T3 tox 2
N#CC(OC1OC(COC2OCC(OC(=O)/C=C/c3ccc(OC4OC(CO)C(O)C(O)C4O)cc3)C(O)C2O)C(O)C(O)C1O)c1ccccc1 (stereo not given)	nt	nt	0	nt	nt	nt	nt	nt
CCCC#Cc1ccc2c(c1)O[C@H](CN(C)S(=O)(=O)c1cccc(OC)c1)[C@H](C)CN([C@@H](C)CO)S2(=O)=O	6	-20	0	nt	nt	nt	nt	nt
CC(C)CC#Cc1ccc2c(c1)O[C@H](CN(C)Cc1cccnc1)[C@@H](C)CN([C@H](C)CO)S2(=O)=O	1	nt	3	96*	104*	100*	16	104*
Cc1cccc(-c2ccc([C@H]3[C@H]4CN(C(=O)NC(C)C)CCCCN4[C@H]3CO)cc2)c1	-1	18	nt	99*	45	8	1	12
CCOC(=O)c1c(NC(=O)CSc2ncccn2)sc2c1CCCC2	nt	nt	1	nt	nt	nt	nt	nt
Cc1noc(C)c1S(=O)(=O)Nc1ccc2c(c1)C(=O)N([C@H](C)CO)C[C@@H](C)[C@@H](CN(C)Cc1ccc(C(F)(F)F)cc1)OCCCC[C@@H](C)O2	2	-27	nt	93	nt	nt	nt	nt
CCOc1ccccc1OCC(=O)Nc1cc(Cl)ccc1OC	nt	nt	0	nt	nt	nt	nt	nt
O=C(Nc1ccc(-c2ccccc2)cc1)[C@H]1[C@H](CO)[C@H]2Cn3c(cccc3=O)[C@H]2N1CC1CCCCC1	-1	-18	nt	?	85	110*	20	107*
C[C@H]1CN([C@@H](C)CO)C(=O)c2cc(NC(=O)c3ccncc3)ccc2O[C@@H]1CN(C)Cc1ccc(C(F)(F)F)cc1	0	7	2	75	nt	nt	nt	nt
COc1ccc(-c2ccc([C@@H]3[C@@H](CO)N4CCCCN(C(=O)c5ccc6c(c5)OCO6)C[C@@H]34)cc2)cc1	-1	-76	nt	115*	98*	39	2	43*
C[C@@H]1CN([C@@H](C)CO)S(=O)(=O)c2ccc(Br)cc2O[C@@H]1CN(C)S(=O)(=O)c1ccc(F)cc1	nt	-11	1	34	nt	nt	nt	nt
N#C[C@@H]1[C@H](c2ccc(C#CC3CCCC3)cc2)[C@@H](CO)N1C(=O)Nc1ccc(F)cc1	-2	-9	nt	98*	99*	95	2	107*
